# Hits are enriched below; roughly 3.6% of the tested compounds scored in any of these assays.
# STAT3 activator – increases IL-6 driven STAT3 reporter signal | U3A cells, IL-6 STAT3-luciferase reporter, luminescence; 100% = signal with IL-6 EC80 alone | AID 871 | 190,000 tested, 0.91% active | activation (% of control), % at 5.6 µM;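 active = activation above the screen-wide mean of compound activation plus 3 SD, cut at about 130% in these data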;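 note: 0% = background luminescence of wells with medium and substrate only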
#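 Test system: Human STAT1-deficient U3A cells with stable STAT3-luciferase reporter | Also added: Interleukin-6, 33 ng/mL | Timing: Compound pre-incubation 1 h before IL-6, then 6 h stimulation at 37 °C | Technique: Luciferase reporter luminescence | Read-out: Percent of IL-6-only median luminescence | Benchmarks: IL-6-only wells as 100% reference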
# Hsp70 act – switches on Hsp70 transcription; HeLa Hsp70 promoter luciferase reporter, luminescence; scaled: vehicle 0, proteasome-inhibitor control 100%; 200,000 tested, 0.04% active; activation, % at 10 µM;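 active = activation above the mean across all tested compounds plus 3 SD, cutoff set per campaign, cut at about 5.5% in these data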;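 note: 100% = MG132 at 30 µM as the positive control and 0% = DMSO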
# AHR activator – activates the human aryl hydrocarbon receptor. P35869. AHR-responsive luciferase reporter cells, luminescence. activation, % at 5 µM. 320,000 tested, 2.5% active. AID 2796; in the data active = activation above about 47%;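 note: 0% = vehicle wells and 100% = reference agonist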
# PolyA inhibitor – yeast polyadenylation inhibition; S. cerevisiae SKY197-pL101 polyadenylation reporter, beta-gal luminescence; efflux-impaired pdr1/pdr3 knockout yeast; score 100 = 6 SD above DMSO; activity score, % at 12 µM; 300,000 tested, 0.02% active;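 active = lowest replicate activity score at least 50, where 100 means six control SD above control mean; inconclusive = lowest score under 50 but half or more replicates reach 50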;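 note: yeast exposed to compound for 9 h at 30 °C; higher score means more reporter readthrough which indicates perturbed polyadenylation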
# PERK inhibitor – human PERK inhibition, primary cell-based screen; Q9NZJ5; CHO PERK-DD fusion, SEAP luminescence translation reporter; inhibition, % at 5.6 µM; 220,000 tested, 0.17% active; AID 1416;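 active = inhibition above the mean inhibition of all tested compounds plus 3 SD, set separately per screening campaign, cut at about 2.9% in these data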;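 note: PERK kinase domain activated by AP20187 dimerizer at 100 nM; 0% = DMSO with dimerizer and 100% = rapamycin at 8.4 µM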
# HSF1 inhib – HSF1 inhibition. NIH3T3-HGL HSE-luciferase, MG132-induced, luminescence 8 h; stronger effect = lower value. activity change, negative = inhibition, % at 7.5 µM (by protocol). 300,000 tested, 0.77% active;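 active = more than half of replicate wells show activity change below -50%, luminescence cut by over half; inconclusive = some wells, but at most half, below -50%; inactive = no replicate well below -50%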;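 note: luciferase reports HSF-1 transcriptional activity via heat shock element; 0% = median of DMSO wells and -100% = zero luminescence signal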
# * hit, by the source's call; ? = inconclusive; nt = no result given.
SMILES,STAT3 activator,Hsp70 act,AHR activator,PolyA inhibitor,PERK inhibitor,HSF1 inhib
COc1cc(/C=C2\SC(=S)N(NC(=O)c3ccc(O)cc3)C2=O)ccc1O,nt,nt,1,52,nt,1
Brc1ccc(-c2nnc(-c3cccnc3)c3conc23)cc1,134*,0,26,-9,1,-1
CCOC(=O)N1CCN(C(=O)c2cc(OC)cc(OC)c2)CC1,101,0,-2,8,-1,-10
O=C(CC1SC(=O)N(Cc2cccc3ccccc23)C1=O)Nc1nccs1 (configuration not stated),99,0,71*,-11,0,5
O=C(O)c1ccc(COc2ccccc2/C=C2\NC(=O)N(Cc3ccccc3F)C2=O)cc1,97,0,-1,20,0,-7
Oc1csc(Cc2nc(-c3ccccc3F)cs2)n1,106,0,8,-21,2,-2
CCn1ccnc1CN1CCC(n2nccc2NC(=O)c2ccccc2OC)CC1,nt,nt,5,9,nt,2
O=C(c1ccccc1)N1CCSC1=S,101,0,2,-12,3.0*,1
O=C(NCc1cccnc1)c1ccc2c(c1)N(Cc1ccccc1)CCS2,nt,nt,14,4,1,13
COc1ccc(-c2cc(C(=O)O)c(C)o2)cc1OC,70,0,-6,15,1,-61*
CCc1c(C(=O)Nc2cc(C)ccc2OC)[nH]c(C)c1C(C)=O,124,0,52*,-40,-1,0
CCOc1ccc(S(=O)(=O)Nc2cccc(C(=O)NCC(c3ccco3)N3CCCC3)c2)cc1 (configuration not stated),nt,nt,1,nt,nt,nt
Cc1ccc2c(c1)c1c3n2CCN(C=O)C3CCC1 (configuration not stated),nt,nt,53*,13,nt,-3
CN(C)c1ccc(N=Cc2nc(-c3ccccc3)oc2OC(=O)c2cccc(Cl)c2)cc1,94,0,60*,14,0,11
CCN=C1S/C(=C\c2ccc(-c3cccc(C(=O)O)c3)o2)C(=O)N1CC,131,0,9,-24,1,-52*
CCCCC(CC)CNC(=O)c1[nH]c(C)c(C(C)=O)c1C (configuration not stated),79,-1,27,-11,1,2
c1ccc(-c2nc(SCc3nc4ccccc4[nH]3)c3oc4ccccc4c3n2)cc1,nt,nt,68*,nt,nt,nt
COc1ccc(CNC(=O)c2ccc(CS(=O)(=O)c3ccc(Br)cc3)o2)cc1,nt,nt,-2,-10,nt,-68*
Cc1cccc(Nc2nc3ccccc3n3nnnc23)c1,84,0,30,-28,0,-10
C/C(=N\OC(=O)c1ccc(F)cc1)c1nccs1,104,0,0,-4,3.2*,-10
Oc1ccccc1-c1ccn[nH]1,nt,nt,2,nt,nt,nt
COc1cccc(N2CCN(Cc3nnnn3C3CCCCC3)CC2)c1,103,0,1,-5,0,-60*
O=C(CN1CCCc2ccccc21)N1CCc2ccccc21,nt,nt,7,26,0,2
Nc1nc2nc(-c3ccccc3)cc(C(F)(F)F)c2s1,nt,nt,68*,-2,nt,-11
CCOc1ccc(C(=O)NCC(=O)OCCN2C(=O)c3ccccc3C2=O)cc1OCC,nt,nt,2,nt,nt,nt
CCCCN1c2cc(C)c(O)cc2C(C(=O)OCC)C1C (configuration not stated),99,0,48*,-17,0,44
O=C(CNC(=O)COc1ccccc1)NCc1cccnc1,nt,nt,1,18,nt,-4
c1ccc2c(CN3CCSCC3)cccc2c1,nt,nt,-1,-6,nt,-3
NS(=O)(=O)c1cccc(NC(=O)c2cccc(Oc3ccccc3)c2)c1,nt,nt,4,-11,nt,0
Cc1cc(C)cc(N2C(N)=NC(N)=NC2c2ccccc2F)c1 (configuration not stated),nt,nt,2,2,nt,-6

# Screens (PubChem)
